Results of several laboratories.
Protocols differ between the studies behind these lines.
FLT3 D835H: Receptor-type tyrosine-protein kinase FLT3 (FLT3, Homo sapiens, UniProt P36888, D835H)
FLT3 K663Q: Receptor-type tyrosine-protein kinase FLT3 (FLT3, Homo sapiens, UniProt P36888, K663Q)
FLT3 N841I: Receptor-type tyrosine-protein kinase FLT3 (FLT3, Homo sapiens, UniProt P36888, N841I)
FLT3 D835V: Receptor-type tyrosine-protein kinase FLT3 (FLT3, Homo sapiens, UniProt P36888, D835V)
FLT3 autoinhibited: Receptor-type tyrosine-protein kinase FLT3, autoinhibited (FLT3, Homo sapiens, UniProt P36888)
FLT3 ITD: Receptor-type tyrosine-protein kinase FLT3 (FLT3, Homo sapiens, UniProt P36888, ITD)

| Compound | target | test | conditions | remaining binding [%] |
| --- | --- | --- | --- | --- |
| COc1ccnn2ncc(-c3ccnc(N(C)C)n3)c12 | FLT3 D835H | binding | 1 µM | 100 |
| CC1=C(C#N)C(c2ccc3c(c2)c(NC(=O)c2ccccc2C)nn3C)C(C#N)=C(C)N1 | FLT3 K663Q | cell-free assay, competition with immobilised ligand | 1 µM | 100 |
| CN(C)c1ncc(F)c(-c2cnn3ncccc23)n1 | FLT3 N841I | binding | 1 µM | 75 |
| O=C(c1ccc(Nc2ncc(Cl)c(-c3ccc(Cl)s3)n2)cc1)N1CCC(N2CCCC2)CC1 | FLT3 D835V | binding, competition with immobilised ligand | 1 µM | 1.9 |
| Cc1cnn2ncc(-c3ccnc(N(C)C)n3)c2c1 | FLT3 D835V | binding | 1 µM | 66 |
| COc1ncc2cc3ccccc3nc2c1C#N | FLT3 D835V | cell-free assay, competition with immobilised ligand | 5 µM | 100 |
| Cc1cnc(Nc2ccc(C(=O)N3CCC(N4CCCC4)CC3)cc2)nc1-c1cc2ccccc2s1 | FLT3 D835H | binding, competition with immobilised ligand | 1 µM | 1.1 |
| CN1CCN(c2ccc(Nc3nccc(-c4ccccc4)n3)cc2C(F)(F)F)CC1 | Receptor-type tyrosine-protein kinase FLT3 (FLT3, Homo sapiens, UniProt P36888, R834Q) | binding | 10 µM | 15 |
| Nc1ncc2c(n1)-c1c([nH]c3ccc(C#CC4CC4)cc13)CCCC2 | FLT3 N841I | binding, competition with immobilised ligand | 1 µM | 89 |
| CCCCN(CCCC)C(=O)CN1C[C@H](c2cc(OC)c3c(c2)OCO3)[C@@H](C(=O)O)[C@@H]1CC(C)(C)CCC | FLT3 N841I | cell-free assay, competition with immobilised ligand | 1 µM | 100 |
| CN(CCCC(F)(F)F)c1nccc(-c2cnn3ncccc23)n1 | FLT3 N841I | binding | 1 µM | 100 |
| CNC(=O)[C@@H]1CC[C@@H](n2c(-c3ccc4cnccc4c3)nc3ccc(C(=O)NCc4cccc(C(N)=O)c4)cc32)C1 | FLT3 D835H | binding, competition with immobilised ligand | 1 µM | 100 |
| C[C@H](NC(=O)c1cnc2n1[C@](C)(Cc1ccc(C#N)cc1)C(=O)N2c1cc(Cl)c(F)c(Cl)c1)C(=O)NC1(c2ccccn2)CC1 | FLT3 K663Q | cell-free assay, competition with immobilised ligand | 1 µM | 100 |
| CN(C)c1nccc(-c2cnn3ncccc23)n1 | FLT3 autoinhibited | binding | 1 µM | 100 |
| CCC(=O)N[C@H]1CC[C@@H](C(=O)N(C)c2ccc(-c3nc4ccccc4o3)cc2)C1 | FLT3 K663Q | cell-free assay, competition with immobilised ligand | 1 µM | 88 |
| O=C(c1ccc(Nc2ncc(Cl)c(-c3cc4ccccc4s3)n2)cc1)N1CCC(N2CCCC2)CC1 | FLT3 ITD | binding, competition with immobilised ligand | 1 µM | 6.2 |
| CCCOc1ccc([C@H]2[C@H](C(=O)O)[C@@H](c3ccc4c(c3)OCO4)CN2CC(=O)Nc2c(CC)cccc2CC)cc1 | FLT3 N841I | cell-free assay, competition with immobilised ligand | 1 µM | 93 |
| O=C(c1ccc(Nc2nccc(-c3cc4ccccc4s3)n2)cc1)N1CCC(N2CCCC2)CC1 | FLT3 ITD | binding, competition with immobilised ligand | 1 µM | 46 |
| C[C@@H]1CCN(c2nccc(-c3cnn4ncccc34)n2)C1 | FLT3 K663Q | binding | 1 µM | 100 |
| COc1cnc(Nc2cccc(S(N)(=O)=O)c2)nc1N1CCN(c2ccccc2)C(=O)C1 | FLT3 autoinhibited | binding, competition with immobilised ligand | 1 µM | 100 |
| Cc1cc(-n2nc(Cc3cc(F)cc(C(F)(F)F)c3)nc2C)ccc1C(N)=O | FLT3 autoinhibited | cell-free assay, competition with immobilised ligand | 1 µM | 100 |
| N[C@H]1CCN(c2nccc(-c3cnn4ncccc34)n2)C1 | Receptor-type tyrosine-protein kinase FLT3 (FLT3, Homo sapiens, UniProt P36888) | binding | 1 µM | 99 |
